# LYP act = activators of human LYP (PTPN22) phosphatase. Q9Y2R2. activation, % at 2 µM. recombinant LYP, DiFMUP fluorescence; 0 = plate median, 100 = signal doubled. actives 0.11% (n = 96,000). AID 697;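 active = activation at 2 µM above a set limit, the mean plus 5 SD, cut at about 37% in these data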
# Rev-RRE block = disrupts HIV-1 Rev binding to RRE RNA | actives 0.79% (n = 97,000) | AID 704 | Rev peptide-RRE RNA binding, FRET | inhibition, % at 8 µM | P05866;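 active = inhibition above the screen-wide mean plus 3 SD, cut at about 35% in these data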;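 also: 0% = median DMSO wells and 100% = median Neomycin B control wells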
#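 Test system – labelled RRE RNA duplex and labelled Rev peptide · Signal – fluorescein-to-Cy5 FRET, 480 nm excitation · Evaluation – % inhibition of FRET ratio versus controls · Benchmarks – DMSO low control, neomycin B high control · Incubation – 5 min RNA-compound premix plus 15 min binding step, 25 °C · Medium – HEPES pH 7.5 salt buffer with EDTA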
# PTPN22 inh 2 = LYP (human) phosphatase inhibition; Q9Y2R2; recombinant LYP catalytic domain, DiFMUP fluorescence; inhibition, % at 2 µM; actives 0.21% (n = 96,000);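 active = inhibition at 2 µM at or above a set limit, the screen mean plus 3 SD, cut at about 24% in these data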;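 also: 0% = DMSO with enzyme and 100% = enzyme fully blocked by orthovanadate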
# FAK blocker = FAK (human) kinase inhibition; Q05397; biochemical FAK kinase activity assay; inhibition, %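 (tested at 7 µM)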; actives 0.84% (n = 97,000); AID 727;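 also: 0% = DMSO and 100% = reference compound high control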
# EphB4 ephrin blk = antagonists of human EphB4-ephrin-B2 interaction; P54760; EphB4 LBD / TNYL-RAW-Alexa532 peptide, fluorescence polarization; inhibition, % at 7 µM; actives 0.15% (n = 97,000); AID 720;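 active = inhibition above the screen-wide mean inhibition plus 3 SD, cut at about 15% in these data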;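 also: 0% = DMSO wells and 100% = excess unlabeled TNYL-RAW peptide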
# FAK inh confirm = confirmation of human focal adhesion kinase (FAK) inhibitors | shares compounds with FAK blocker | FAK kinase biochemical inhibition assay | inhibition, % at 7 µM | actives 28% (n = 750) | AID 794
# * = called active by the depositor; nt = not tested or not shown. An excerpt weighted towards active compounds, which were near 1.9% of everything screened. Rule as the data show it, unless noted: active = inhibition above about 19%; inactive = the rest.
SMILES,LYP act,Rev-RRE block,PTPN22 inh 2,FAK blocker,EphB4 ephrin blk,FAK inh confirm
O=C(CSc1nc2ccccc2[nH]1)Nc1ccc2c(c1)OCCO2,-9.6,5.2,7.2,1.7,-6.3,nt
COC(=O)c1[nH]c2cc(C)ccc2c1NC(=O)CN1CCN(c2ccccc2OC)CC1,-2.2,-0.3,0.8,-2.0,-2.4,nt
O=C(NCc1ccccc1)c1cccc(COc2ccccc2Cl)c1,-2.0,10.6,6.0,-6.2,6.5,nt
COC(=O)c1sccc1-n1cccc1C(=O)C(=O)N1CC(C)OC(C)C1 (configuration not stated),12.8,2.4,-11.9,0.4,3.0,nt
O=c1c(O)c(-c2cccs2)oc2ccccc12,6.5,42.3*,-4.0,23.3*,-6.9,11.9
COC(=O)c1[nH]c2ccc(C)cc2c1NC(=O)CN1CCCc2ccccc21,-11.8,17.3,10.2,19.6*,0.8,22.1*
O=S(=O)(/C=C/c1ccccc1)Oc1ccccc1,-1.4,1.9,1.3,-1.1,-3.4,nt
N#Cc1nc(-c2cccs2)oc1N1CCN(Cc2ccccc2)CC1,0.4,16.4,-1.8,0.9,-5.4,nt
O=C(Nc1ccc(N2CCOCC2)cc1)c1ccc2nc(-c3ccco3)c(-c3ccco3)nc2c1,5.6,2.9,-3.0,8.3,5.9,nt
CC1CCN(S(=O)(=O)c2ccc(NC(=O)Cn3nnc(-c4ccccc4F)n3)cc2)CC1,10.6,14.7,-8.1,19.2*,-5.3,8.2
COc1ccc(-c2nc3ccc(N4CCCC4)cc3c(=O)[nH]2)cc1OC,1.4,-3.2,-3.1,28.4*,-3.0,10.5
COC(=O)c1c(NC(=O)Cc2cccs2)sc2c1CCCC2,-1.1,15.8,0.7,20.7*,2.9,8.2
O=C(NNC(=O)c1cc2cc3ccccc3nc2s1)c1cccc(C(F)(F)F)c1,-0.8,1.1,3.7,24.9*,1.0,9.1
Clc1ccc2[nH]cc(-c3nnnn3-c3ccccc3)c2c1,3.5,8.2,1.9,32.7*,-5.3,19.9*
Cc1ccc(C(=O)CSc2nnc(-c3ccco3)n2CC2CCCO2)cc1 (configuration not stated),-0.3,2.9,0.6,2.9,2.0,nt
CCc1nc(SCC(=O)c2ccc3c(c2)OCCO3)c2ccccc2n1,3.6,7.7,-0.4,22.4*,-3.7,8.0
O=C1Nc2ccccc2C12OCC(COc1ccc(Cl)cc1)O2 (configuration not stated),0.8,10.8,-5.1,20.5*,6.0,0.8
COc1ccc(/C=N/NC(=O)Nc2cccc3nsnc23)c(OC)c1,-1.7,-0.5,-0.3,25.6*,0.9,3.0
O=C(COc1ccc(/C=N/NC(=O)c2cc3ccccc3o2)cc1Cl)Nc1ccccc1,-10.6,-9.8,8.7,39.6*,2.7,35.8*
O=c1c2ccccc2nc2ccc(NCc3ccco3)nn12,-0.5,23.1,2.8,23.4*,1.9,1.0
O=C(Nc1ccccc1)c1ccc2nc(-c3ccco3)c(-c3ccco3)nc2c1,-10.8,5.2,13.5,20.5*,1.6,1.8
CCOC(=O)Nc1ccc(S(=O)(=O)Nc2cc(C)on2)cc1,7.6,1.1,-3.3,-3.6,-11.6,nt
COc1ccc(OC)c(S(=O)(=O)Nc2cc(Cl)cc(Cl)c2)c1,-5.7,7.5,6.2,-1.2,0.2,nt
CCOc1ccc(N(CC(=O)NC2CCCC2)C(=O)CSc2nnc(COc3ccccc3)o2)cc1,0.5,2.7,1.3,2.0,-2.1,nt
CN1/C(=C\C=Nc2ccccc2)C(C)(C)c2ccccc21,-1.0,11.3,6.1,-3.8,0.4,nt
SMILES,LYP act,Rev-RRE block,PTPN22 inh 2,FAK blocker,EphB4 ephrin blk,FAK inh confirm
CCC(=O)Nc1ccc(S(=O)(=O)Nc2cc(C)on2)cc1,11.7,12.5,-11.0,33.6*,6.2,0.1
CC(=O)Nc1ccc(N=Cc2nc(-c3ccc(C)cc3)oc2O)cc1,-6.0,-0.1,-1.2,24.1*,-4.2,11.9
COc1cc(NC(=O)c2ccc(COCC(F)(F)F)cc2)cc(OC)c1OC,1.0,5.8,3.1,-7.4,3.9,nt
c1cncc(-c2nc(NCc3ccco3)c3ccccc3n2)c1,10.8,8.1,-10.9,18.8*,2.5,8.6
O=C(c1cccc(C(=O)N2CCN(c3ncccn3)CC2)c1)N1CCN(c2ncccn2)CC1,3.4,8.3,0.0,0.0,7.3,nt
CCN1C=CC(=C2C(=O)c3ccccc3C2=O)C=C1,-0.2,11.4,0.2,36.4*,6.3,11.2
CC1=CC(=C2C(=O)c3ccccc3C2=O)C=C(C)N1Cc1ccco1,-0.3,10.1,-1.9,24.4*,-4.2,5.4
Cc1ccc(Nc2c([N+](=O)[O-])c(=O)n(C)c3ccccc23)cc1C,10.8,1.8,-4.1,1.9,-11.8,nt
O=C(Nc1ccc(-n2nncc2-c2ccco2)cc1)c1cc2ccccc2oc1=O,-13.6,-16.9,12.6,81.8*,-2.1,78.2*
CC(C)(C)c1nc(SCC(=O)Nc2ccc(N3CCOCC3)cc2)c2ccccc2n1,-0.8,10.6,2.2,31.9*,6.7,15.0
O=C(NCc1ccccc1)c1ccc2nc(-c3ccco3)c(-c3ccco3)nc2c1,-6.6,-20.7,8.6,45.5*,3.2,4.3
COc1ccc(C(=O)COc2ccc(NC(C)=O)cc2)cc1,0.5,9.2,-1.1,7.2,3.1,nt
COc1ccc2oc(=O)c(C(=O)N3c4ccccc4CC3C)cc2c1 (configuration not stated),10.7,2.5,-9.6,1.4,-6.5,nt
COc1ccc(-n2ncc3c(NCCCn4ccnc4)ncnc32)cc1,11.7,2.3,-14.4,2.4,-3.6,nt
CC(=O)c1ccc(NC(=O)c2ccc3nc(-c4ccco4)c(-c4ccco4)nc3c2)cc1,-5.7,-41.7,7.5,84.2*,-2.6,30.4*
CCn1c(C)[n+](CCOCC[n+]2c(C)n(CC)c3cc(Cl)c(Cl)cc32)c2cc(Cl)c(Cl)cc21,1.2,-11.8,-1.6,0.6,0.9,nt
O=C(c1ccc2nc(-c3ccco3)c(-c3ccco3)nc2c1)N1CCN(c2ncccn2)CC1,-13.0,-1.3,14.8,55.1*,-5.9,-2.8
CCOC(=O)Cc1csc(NC(=O)Cc2cccs2)n1,5.3,1.7,-5.6,19.4*,-3.0,3.0
Cc1ccc(C(=O)/C=C/c2ccc3c(c2)OCO3)o1,-5.1,1.4,8.9,4.2,-5.9,nt
O=C(O)c1ccc(CSCc2c(F)cccc2Cl)o1,6.1,9.3,-8.5,2.1,4.0,nt
Cc1cc(N2CCC(C)CC2)nc(SCC(=O)c2ccccc2)n1,5.2,5.2,-8.4,3.1,-3.7,nt
c1ccc(-c2nc(CSc3n[nH]c(-c4cccs4)n3)cs2)cc1,-0.8,8.5,-2.7,5.5,4.3,nt
COC(=O)c1ccccc1NC(=O)c1cccc(COc2ccccc2Cl)c1,3.4,19.2,-7.8,22.9*,-4.4,0.3
CCOC(=O)Cc1[nH]nc2c1C(c1cc(OC)ccc1OC)C(C#N)=C(N)O2 (configuration not stated),-1.8,-6.5,0.8,24.7*,-3.4,6.2
CCN1C(=O)/C(=C/N2CCc3ccccc32)SC1=S,-0.5,17.5,0.2,-1.9,6.2,nt
Oc1oc(-c2ccccc2)nc1C=Nc1ccccc1,6.3,3.1,-2.6,5.3,2.9,nt
Cc1ccccc1C1C(C#N)=C2N=C(N)c3c(sc4c3CCCCC4)N2C2=C1C(=O)CC(C)(C)C2 (configuration not stated),9.7,34.1,-7.1,-1.2,5.9,nt

# Compound activity deposited in PubChem BioAssay by several laboratories.
